For 11 compounds, IC50 and Kd results are on record in ChEMBL document CHEMBL1154334, “Effect of the structure of adenosine mimic of bisubstrate-analog inhibitors on their activity towards basophilic protein kinases” (Bioorg Med Chem Lett, 2009).

Where a SMILES comes first, the peptide text is derived from it. [ ]: non-standard residue; d: D form. The star is where a group is joined. X1 = Nc1nccc(-c2ccc(C(=O)*)s2)n1; Ahx = NCCCCCC(=O)O

Assay [1] has as its target T1, cAMP-dependent protein kinase catalytic subunit alpha (Homo sapiens, UniProt P17612). Briefly: Inhibition of PKACalpha in presence of […].
Assay [2] addresses RAC-gamma serine/threonine-protein kinase (Homo sapiens, UniProt Q9Y243). Kind of assay: Inhibition of PKBgamma in presence of 100 uM ATP. The procedure, abridged: (§1)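 Kinetic phosphorylation assays with PKA catalytic subunit (PKAc) or PKB catalytic subunit (PKBc) at fixed ATP. ATP Km values taken as 20 for PKAc and 100 for PKBc.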
In assay [3] the target is Rho-associated protein kinase 2 (Homo sapiens, UniProt O75116). Kind of assay: Displacement of ARC583 from ROCK2.
In assay [4] the target is T1, cAMP-dependent protein kinase catalytic subunit alpha. Kind of assay: Inhibition of PKACalpha in presence of 100 uM ATP. In short, it runs like this:
as §1

Rho-associated protein kinase 2, sequence (O75116 whole entry): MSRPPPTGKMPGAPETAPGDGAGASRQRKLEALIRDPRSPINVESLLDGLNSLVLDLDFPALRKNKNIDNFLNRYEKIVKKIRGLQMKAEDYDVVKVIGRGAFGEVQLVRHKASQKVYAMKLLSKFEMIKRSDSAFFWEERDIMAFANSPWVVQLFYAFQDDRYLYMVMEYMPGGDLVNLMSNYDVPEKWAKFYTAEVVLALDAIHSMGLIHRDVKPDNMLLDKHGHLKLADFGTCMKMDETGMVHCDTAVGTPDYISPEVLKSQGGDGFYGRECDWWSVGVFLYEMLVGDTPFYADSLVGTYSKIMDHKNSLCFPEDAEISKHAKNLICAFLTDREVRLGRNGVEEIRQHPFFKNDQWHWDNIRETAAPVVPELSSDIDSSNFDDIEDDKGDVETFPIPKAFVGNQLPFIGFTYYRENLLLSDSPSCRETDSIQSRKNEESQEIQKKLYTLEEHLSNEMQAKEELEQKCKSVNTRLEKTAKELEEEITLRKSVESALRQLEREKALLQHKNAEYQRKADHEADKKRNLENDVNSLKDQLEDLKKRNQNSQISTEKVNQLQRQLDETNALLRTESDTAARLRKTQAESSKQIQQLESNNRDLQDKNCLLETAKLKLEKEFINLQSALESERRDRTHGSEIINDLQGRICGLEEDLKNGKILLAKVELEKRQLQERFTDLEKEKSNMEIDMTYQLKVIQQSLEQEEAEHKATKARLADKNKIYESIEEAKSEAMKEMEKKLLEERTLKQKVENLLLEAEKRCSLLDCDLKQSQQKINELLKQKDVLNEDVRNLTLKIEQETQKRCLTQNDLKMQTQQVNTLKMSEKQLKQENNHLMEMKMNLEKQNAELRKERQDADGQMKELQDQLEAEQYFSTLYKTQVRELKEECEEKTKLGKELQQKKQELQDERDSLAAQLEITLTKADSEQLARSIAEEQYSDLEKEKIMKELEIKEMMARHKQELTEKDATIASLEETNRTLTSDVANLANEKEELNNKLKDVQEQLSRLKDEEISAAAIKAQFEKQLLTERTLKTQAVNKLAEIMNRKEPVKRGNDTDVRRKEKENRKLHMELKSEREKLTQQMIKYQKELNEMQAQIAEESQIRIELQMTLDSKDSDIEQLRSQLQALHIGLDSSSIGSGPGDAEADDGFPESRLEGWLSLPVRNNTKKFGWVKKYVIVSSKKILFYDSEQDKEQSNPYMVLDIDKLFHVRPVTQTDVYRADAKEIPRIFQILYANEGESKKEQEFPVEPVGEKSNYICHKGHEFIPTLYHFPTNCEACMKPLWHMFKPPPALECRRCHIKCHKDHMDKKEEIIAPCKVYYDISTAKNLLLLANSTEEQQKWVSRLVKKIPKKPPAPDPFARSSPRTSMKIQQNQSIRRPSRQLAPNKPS
RAC-gamma serine/threonine-protein kinase, sequence (Q9Y243 whole entry): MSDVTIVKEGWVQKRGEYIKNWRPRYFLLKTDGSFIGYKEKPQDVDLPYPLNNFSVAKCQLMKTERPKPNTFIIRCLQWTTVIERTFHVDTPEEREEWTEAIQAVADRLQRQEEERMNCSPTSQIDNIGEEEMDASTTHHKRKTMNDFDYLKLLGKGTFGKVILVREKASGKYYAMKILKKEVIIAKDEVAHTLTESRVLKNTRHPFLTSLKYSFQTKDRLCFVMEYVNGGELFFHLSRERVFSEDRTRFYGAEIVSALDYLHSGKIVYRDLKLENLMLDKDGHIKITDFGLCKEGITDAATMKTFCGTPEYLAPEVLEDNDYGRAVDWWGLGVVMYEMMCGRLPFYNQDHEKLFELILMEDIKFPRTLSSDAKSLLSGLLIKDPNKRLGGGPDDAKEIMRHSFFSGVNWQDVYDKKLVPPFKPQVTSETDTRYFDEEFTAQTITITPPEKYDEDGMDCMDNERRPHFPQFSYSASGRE

Broadly, the IC50 is the point on the concentration scale where inhibition reaches its midpoint. A word on the Kd: it is the constant that tells how readily two partners part at equilibrium. Higher therefore signals a looser complex. `N=C(N)NCCC[C@@H](NC(=O)[C@@H](CCCNC(=N)N)NC(=O)CCCCCNC(=O)[C@@H](CCCCN)NC(=O)CCCCCNC(=O)c1ccc(-c2ccnc(N)n2)s1)C(N)=O`: the IC50 worked out at 82 nM in assay [1] and 0.27 µM in assay [2]. For the same compound, the Kd in assay [3] was less than 3 nM.
`NCCCC[C@@H](NC(=O)CCCCCNC(=O)c1cccc(-c2ccncc2)c1)C(=O)NCCCCCC(=O)N[C@H](CCCN=C(N)N)C(=O)N[C@H](CCCN=C(N)N)C(N)=O`: the IC50 in assay [4] (read-out: IC50) was 0.39 µM; in assay [2], 0.9 µM. In addition, the Kd in assay [3] was found to be 3.8 nM.
The corresponding values for `NCCCC[C@@H](NC(=O)CCCCCNC(=O)c1cccc(-c2ccnc(N)n2)c1)C(=O)NCCCCCC(=O)N[C@H](CCCN=C(N)N)C(=O)N[C@H](CCCN=C(N)N)C(N)=O` are 0.061 µM, 4.6 µM and 36 nM.
With `N=C(N)NCCC[C@@H](NC(=O)[C@@H](CCCNC(=N)N)NC(=O)CCCCCNC(=O)[C@@H](CCCCN)NC(=O)CCCCCNC(=O)c1cn(-c2ncnc3[nH]cnc23)nn1)C(N)=O`, in assay [2], the IC50 was 27 µM. Further, the equilibrium dissociation constant (Kd) in assay [3] is 800 nM.
Consider `NCCCC[C@H](NC(=O)[C@@H](CCCN=C(N)N)NC(=O)[C@@H](CCCN=C(N)N)NC(=O)[C@@H](CCCN=C(N)N)NC(=O)[C@@H](CCCN=C(N)N)NC(=O)[C@@H](CCCN=C(N)N)NC(=O)[C@@H](CCCN=C(N)N)NC(=O)CCCCCNC(=O)[C@@H](CCCCN)NC(=O)CCCCCNC(=O)c1ccc(-c2ccnc(N)n2)s1)C(N)=O`, for which the values for the IC50 in assay [1] and in assay [2] were 4.9 nM and 0.042 µM, respectively.
Take `CC(=O)NCCCCCC(=O)N[C@H](CCCCN)C(=O)NCCCCCC(=O)N[C@H](CCCNC(=N)N)C(=O)N[C@H](CCCNC(=N)N)C(N)=O`: the IC50 entry in assay [4] is “Not Active”; in assay [2], more than 2000 µM. In addition, in assay [3], binding was characterised by a dissociation constant (Kd) of 123000 nM.
With `NCCCC[C@@H](NC(=O)CCCCCNC(=O)c1ccccc1)C(=O)NCCCCCC(=O)N[C@H](CCCN=C(N)N)C(=O)N[C@H](CCCN=C(N)N)C(N)=O`, the IC50 in assay [4] (read-out: IC50) came to 183 µM; in assay [2], 360 µM. The same compound came in with a Kd in assay [3] of 8000 nM.
On to `NCCCC[C@@H](NC(=O)CCCCCNC(=O)c1ccc(C(N)=O)cc1)C(=O)NCCCCCC(=O)N[C@H](CCCN=C(N)N)C(=O)N[C@H](CCCN=C(N)N)C(N)=O`, for which the IC50 in assay [4] (read-out: IC50) came to 23 µM; in assay [2] it was 28 µM. Also, the Kd in assay [3] was determined as 177 nM.
For `N=C(N)NCCC[C@@H](NC(=O)[C@@H](CCCNC(=N)N)NC(=O)CCCCCNC(=O)[C@@H](CCCCN)NC(=O)CCCCCNC(=O)Nc1ccc(C(N)=O)cc1)C(N)=O` the same measures were 240 µM, 900 µM and 6100 nM.
In the case of `NCCCC[C@@H](NC(=O)CCCCCNC(=O)[C@H]1O[C@@H](n2cnc3c(N)ncnc32)[C@H](O)[C@@H]1O)C(=O)NCCCCCC(=O)N[C@H](CCCN=C(N)N)C(=O)N[C@H](CCCN=C(N)N)C(N)=O`, the Kd in assay [3] was less than 3 nM.
Regarding `NCCCC[C@@H](NC(=O)CCCCCNC(=O)c1ccc(-c2ccnc(N)n2)s1)C(=O)NCCCCCC(=O)N[C@H](CCCN=C(N)N)C(=O)N[C@H](CCCN=C(N)N)C(=O)N[C@H](CCCN=C(N)N)C(=O)N[C@H](CCCN=C(N)N)C(=O)N[C@H](CCCN=C(N)N)C(=O)N[C@H](CCCN=C(N)N)C(N)=O` ({X1-Ahx}-[dK][Ahx][dR][dR][dR][dR][dR][dR]-NH2), the IC50 in assay [2] is 0.012 µM.
